From ChEMBL document CHEMBL5653631, “A Potent and Selective ULK1 Inhibitor Suppresses Autophagy and Sensitizes Cancer Cells to Nutrient Stress” (iScience, 2018)
One block for each compound: values may come before it.

What was measured:
[1] = target: Calcium/calmodulin-dependent protein kinase type II subunit alpha (Homo sapiens) (UniProt Q9UQM7); assay: Inhibition of human recombinant CaMK2a at 500 nM in presence of ATP by radiometric assay relative to control
[2] = target: Cyclin-dependent kinase 7 (Homo sapiens) (UniProt P50613); assay: Inhibition of human recombinant CDK7 at 500 nM related to control ULK1
[3] = target: Proto-oncogene tyrosine-protein kinase ROS (Homo sapiens) (UniProt P08922); assay: Inhibition of human recombinant ROS at 500 nM related to control ULK1
[4] = target: T1, cGMP-dependent protein kinase 2 (Homo sapiens) (UniProt Q13237); assay: Inhibition of human recombinant PKG2 at 15 nM in presence of ATP by radiometric assay relative to control
T1 sequence (whole entry): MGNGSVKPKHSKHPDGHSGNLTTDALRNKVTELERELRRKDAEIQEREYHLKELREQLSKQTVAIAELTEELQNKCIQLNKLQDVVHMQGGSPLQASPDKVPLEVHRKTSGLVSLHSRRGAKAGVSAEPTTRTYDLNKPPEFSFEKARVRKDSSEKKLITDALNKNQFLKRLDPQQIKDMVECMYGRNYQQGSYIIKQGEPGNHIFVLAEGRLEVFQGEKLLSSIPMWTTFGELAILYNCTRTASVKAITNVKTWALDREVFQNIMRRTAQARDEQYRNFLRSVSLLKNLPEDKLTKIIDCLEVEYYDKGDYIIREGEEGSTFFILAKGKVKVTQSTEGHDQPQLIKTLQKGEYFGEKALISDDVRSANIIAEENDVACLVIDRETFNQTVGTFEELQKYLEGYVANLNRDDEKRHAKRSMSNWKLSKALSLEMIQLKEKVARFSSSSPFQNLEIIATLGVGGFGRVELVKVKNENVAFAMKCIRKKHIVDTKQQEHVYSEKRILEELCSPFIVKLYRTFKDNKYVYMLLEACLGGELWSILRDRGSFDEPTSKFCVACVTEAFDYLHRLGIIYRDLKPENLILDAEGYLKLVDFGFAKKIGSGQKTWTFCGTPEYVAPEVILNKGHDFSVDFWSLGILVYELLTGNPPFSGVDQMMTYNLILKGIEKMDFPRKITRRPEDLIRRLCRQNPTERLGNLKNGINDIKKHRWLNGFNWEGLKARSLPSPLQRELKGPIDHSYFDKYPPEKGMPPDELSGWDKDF

[5] = target: Serine/threonine-protein kinase 32A (Homo sapiens) (UniProt Q8WU08); assay: Inhibition of human recombinant YANK1 at 15 nM in presence of ATP by radiometric assay relative to control
[6] = target: Mitogen-activated protein kinase kinase kinase 9 (Homo sapiens) (UniProt P80192); assay: Inhibition of human recombinant MLK1 at 40 nM in presence of ATP by radiometric assay relative to control
[7] = target: Aurora kinase B (Homo sapiens) (UniProt Q96GD4); assay: Inhibition of human recombinant AurB at 40 nM related to control ULK1
Summary of the method: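 Radiometric activity assays in a panel of 327 human recombinant kinases, each run in duplicate at one inhibitor concentration. Activity remaining is expressed as percent of vehicle control, and percent inhibition is calculated as 100% minus percent activity remaining.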

[8] = target: T2, Ephrin type-B receptor 1 (Homo sapiens) (UniProt P54762); assay: Inhibition of human recombinant EphB1 at 40 nM related to control ULK1
T2 sequence (whole entry): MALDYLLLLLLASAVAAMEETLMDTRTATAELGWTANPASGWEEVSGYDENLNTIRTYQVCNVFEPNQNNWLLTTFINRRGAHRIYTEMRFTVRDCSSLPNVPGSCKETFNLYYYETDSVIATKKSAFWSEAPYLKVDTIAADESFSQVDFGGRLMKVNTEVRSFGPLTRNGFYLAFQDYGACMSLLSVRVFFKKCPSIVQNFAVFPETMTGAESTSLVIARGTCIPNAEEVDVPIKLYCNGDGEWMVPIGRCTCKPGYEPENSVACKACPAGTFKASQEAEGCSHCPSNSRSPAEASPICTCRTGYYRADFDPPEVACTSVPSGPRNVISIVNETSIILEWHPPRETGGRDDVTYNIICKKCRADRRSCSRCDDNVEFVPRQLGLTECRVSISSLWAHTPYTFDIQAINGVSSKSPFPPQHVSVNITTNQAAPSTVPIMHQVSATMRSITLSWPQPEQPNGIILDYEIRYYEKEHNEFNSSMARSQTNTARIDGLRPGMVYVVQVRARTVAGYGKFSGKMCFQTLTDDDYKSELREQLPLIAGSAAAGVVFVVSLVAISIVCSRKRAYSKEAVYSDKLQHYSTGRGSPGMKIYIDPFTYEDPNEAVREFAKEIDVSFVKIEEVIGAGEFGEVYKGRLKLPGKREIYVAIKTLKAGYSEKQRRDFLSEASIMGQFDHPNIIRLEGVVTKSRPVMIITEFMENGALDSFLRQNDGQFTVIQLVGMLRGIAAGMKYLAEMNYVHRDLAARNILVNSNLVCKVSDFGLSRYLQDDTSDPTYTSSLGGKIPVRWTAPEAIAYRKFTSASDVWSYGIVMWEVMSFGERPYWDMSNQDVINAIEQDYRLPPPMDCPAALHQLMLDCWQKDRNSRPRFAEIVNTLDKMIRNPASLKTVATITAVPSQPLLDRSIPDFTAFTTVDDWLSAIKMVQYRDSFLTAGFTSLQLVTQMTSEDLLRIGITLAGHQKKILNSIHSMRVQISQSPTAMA

[9] = target: T3, Serine/threonine-protein kinase NLK (Homo sapiens) (UniProt Q9UBE8); assay: Inhibition of human recombinant NLK at 40 nM related to control ULK1
T3 sequence (whole entry): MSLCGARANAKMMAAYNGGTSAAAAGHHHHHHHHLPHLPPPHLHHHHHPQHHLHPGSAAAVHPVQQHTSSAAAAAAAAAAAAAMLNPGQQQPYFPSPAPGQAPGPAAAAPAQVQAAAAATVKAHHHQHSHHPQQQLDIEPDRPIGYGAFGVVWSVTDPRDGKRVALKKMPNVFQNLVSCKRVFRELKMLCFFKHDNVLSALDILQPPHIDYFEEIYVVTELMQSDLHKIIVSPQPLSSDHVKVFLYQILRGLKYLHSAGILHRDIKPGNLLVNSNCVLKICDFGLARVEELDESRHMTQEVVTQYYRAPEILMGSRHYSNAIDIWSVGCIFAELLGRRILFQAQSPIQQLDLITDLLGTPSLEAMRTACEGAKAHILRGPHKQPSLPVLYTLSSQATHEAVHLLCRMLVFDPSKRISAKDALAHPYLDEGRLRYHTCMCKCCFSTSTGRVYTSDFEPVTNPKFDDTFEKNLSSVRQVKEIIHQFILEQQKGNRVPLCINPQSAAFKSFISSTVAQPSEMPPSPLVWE

[10] = target: Serine/threonine-protein kinase PAK 1 (Homo sapiens) (UniProt Q13153); assay: Inhibition of human recombinant PAK1 at 40 nM in presence of ATP by radiometric assay relative to control
Serine/threonine-protein kinase PAK 1 (Homo sapiens), sequence (Q13153 whole entry, looked up): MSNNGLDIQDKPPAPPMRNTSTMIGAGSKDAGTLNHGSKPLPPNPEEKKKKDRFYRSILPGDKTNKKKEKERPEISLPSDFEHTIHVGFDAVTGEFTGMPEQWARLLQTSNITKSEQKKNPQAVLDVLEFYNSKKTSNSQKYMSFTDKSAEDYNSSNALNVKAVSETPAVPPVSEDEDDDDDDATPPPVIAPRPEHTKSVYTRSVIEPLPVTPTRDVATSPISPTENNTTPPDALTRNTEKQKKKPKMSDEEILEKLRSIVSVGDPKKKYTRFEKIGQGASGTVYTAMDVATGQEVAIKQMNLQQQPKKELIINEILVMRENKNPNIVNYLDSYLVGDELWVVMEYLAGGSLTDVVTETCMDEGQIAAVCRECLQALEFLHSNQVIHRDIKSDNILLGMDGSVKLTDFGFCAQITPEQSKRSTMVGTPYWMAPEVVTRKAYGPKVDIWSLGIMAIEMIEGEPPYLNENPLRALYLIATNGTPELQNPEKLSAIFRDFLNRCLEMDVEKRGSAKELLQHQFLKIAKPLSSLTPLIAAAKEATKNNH

Proto-oncogene tyrosine-protein kinase ROS (Homo sapiens), sequence (P08922 whole entry): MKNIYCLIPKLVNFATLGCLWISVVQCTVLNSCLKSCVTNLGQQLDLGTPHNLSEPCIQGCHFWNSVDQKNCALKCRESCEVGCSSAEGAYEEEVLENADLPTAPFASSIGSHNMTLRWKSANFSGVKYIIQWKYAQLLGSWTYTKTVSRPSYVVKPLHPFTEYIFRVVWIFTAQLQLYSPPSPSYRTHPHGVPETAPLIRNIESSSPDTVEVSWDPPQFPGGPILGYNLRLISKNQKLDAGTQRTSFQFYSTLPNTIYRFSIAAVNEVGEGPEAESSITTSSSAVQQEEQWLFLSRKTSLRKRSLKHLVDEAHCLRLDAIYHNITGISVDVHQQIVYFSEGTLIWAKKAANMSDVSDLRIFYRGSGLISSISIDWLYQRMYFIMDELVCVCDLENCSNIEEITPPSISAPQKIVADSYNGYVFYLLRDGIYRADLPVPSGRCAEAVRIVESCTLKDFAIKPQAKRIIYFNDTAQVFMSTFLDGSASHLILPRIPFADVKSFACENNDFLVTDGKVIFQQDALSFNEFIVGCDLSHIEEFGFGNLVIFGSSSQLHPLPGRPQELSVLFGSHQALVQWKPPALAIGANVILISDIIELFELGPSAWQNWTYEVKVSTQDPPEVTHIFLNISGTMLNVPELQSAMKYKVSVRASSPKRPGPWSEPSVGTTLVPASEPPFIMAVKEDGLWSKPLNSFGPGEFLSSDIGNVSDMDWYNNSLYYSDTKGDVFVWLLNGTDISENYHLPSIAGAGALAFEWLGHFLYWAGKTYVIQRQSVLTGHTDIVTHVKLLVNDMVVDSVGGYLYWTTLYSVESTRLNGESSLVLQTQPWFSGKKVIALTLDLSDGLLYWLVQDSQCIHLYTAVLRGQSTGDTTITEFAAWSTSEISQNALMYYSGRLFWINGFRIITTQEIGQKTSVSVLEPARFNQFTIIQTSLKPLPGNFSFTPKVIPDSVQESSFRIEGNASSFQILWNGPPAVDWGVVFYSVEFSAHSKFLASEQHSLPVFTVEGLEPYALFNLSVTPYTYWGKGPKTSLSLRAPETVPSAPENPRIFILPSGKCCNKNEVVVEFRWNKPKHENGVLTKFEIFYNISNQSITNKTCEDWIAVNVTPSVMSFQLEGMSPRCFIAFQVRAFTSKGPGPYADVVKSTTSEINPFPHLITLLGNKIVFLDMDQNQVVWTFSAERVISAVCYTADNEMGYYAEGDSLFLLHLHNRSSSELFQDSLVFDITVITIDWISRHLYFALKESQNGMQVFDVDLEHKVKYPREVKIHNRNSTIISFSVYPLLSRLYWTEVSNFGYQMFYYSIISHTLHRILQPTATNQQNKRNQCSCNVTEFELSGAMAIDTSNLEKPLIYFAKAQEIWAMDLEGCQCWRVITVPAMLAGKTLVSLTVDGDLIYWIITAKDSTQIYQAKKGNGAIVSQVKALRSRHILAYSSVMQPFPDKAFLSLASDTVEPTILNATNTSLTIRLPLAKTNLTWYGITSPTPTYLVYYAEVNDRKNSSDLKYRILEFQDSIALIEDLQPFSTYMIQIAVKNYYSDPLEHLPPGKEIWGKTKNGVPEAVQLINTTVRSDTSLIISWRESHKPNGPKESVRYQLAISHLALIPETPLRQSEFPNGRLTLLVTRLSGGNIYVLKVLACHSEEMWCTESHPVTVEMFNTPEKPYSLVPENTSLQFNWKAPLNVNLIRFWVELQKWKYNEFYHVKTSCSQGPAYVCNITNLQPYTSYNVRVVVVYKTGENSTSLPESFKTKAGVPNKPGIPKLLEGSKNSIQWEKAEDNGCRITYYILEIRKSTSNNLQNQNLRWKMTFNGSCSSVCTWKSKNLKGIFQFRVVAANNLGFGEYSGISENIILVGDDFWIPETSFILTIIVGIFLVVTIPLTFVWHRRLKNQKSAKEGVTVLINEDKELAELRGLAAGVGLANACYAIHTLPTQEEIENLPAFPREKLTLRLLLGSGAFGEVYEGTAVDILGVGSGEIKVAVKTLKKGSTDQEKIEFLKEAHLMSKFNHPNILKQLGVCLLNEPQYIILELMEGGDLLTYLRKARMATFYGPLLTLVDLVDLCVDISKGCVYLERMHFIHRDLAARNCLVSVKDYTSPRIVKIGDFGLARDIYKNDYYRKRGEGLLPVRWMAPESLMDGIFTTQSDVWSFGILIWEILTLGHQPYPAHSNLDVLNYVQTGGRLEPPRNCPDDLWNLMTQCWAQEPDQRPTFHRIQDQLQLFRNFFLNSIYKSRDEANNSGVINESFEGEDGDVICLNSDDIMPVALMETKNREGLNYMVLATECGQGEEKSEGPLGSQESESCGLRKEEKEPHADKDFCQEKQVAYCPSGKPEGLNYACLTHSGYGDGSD
Cyclin-dependent kinase 7 (Homo sapiens), sequence (P50613 whole entry): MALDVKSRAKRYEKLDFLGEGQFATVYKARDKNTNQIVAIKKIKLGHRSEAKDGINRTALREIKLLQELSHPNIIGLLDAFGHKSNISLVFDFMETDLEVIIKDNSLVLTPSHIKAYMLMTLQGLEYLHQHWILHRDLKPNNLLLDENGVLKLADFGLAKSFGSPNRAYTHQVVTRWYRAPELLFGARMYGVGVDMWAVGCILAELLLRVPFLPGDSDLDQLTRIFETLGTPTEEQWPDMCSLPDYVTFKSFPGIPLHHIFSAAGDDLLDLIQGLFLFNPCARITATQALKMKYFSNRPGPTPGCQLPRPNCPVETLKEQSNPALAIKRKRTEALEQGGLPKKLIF
Calcium/calmodulin-dependent protein kinase type II subunit alpha (Homo sapiens), sequence (Q9UQM7 whole entry): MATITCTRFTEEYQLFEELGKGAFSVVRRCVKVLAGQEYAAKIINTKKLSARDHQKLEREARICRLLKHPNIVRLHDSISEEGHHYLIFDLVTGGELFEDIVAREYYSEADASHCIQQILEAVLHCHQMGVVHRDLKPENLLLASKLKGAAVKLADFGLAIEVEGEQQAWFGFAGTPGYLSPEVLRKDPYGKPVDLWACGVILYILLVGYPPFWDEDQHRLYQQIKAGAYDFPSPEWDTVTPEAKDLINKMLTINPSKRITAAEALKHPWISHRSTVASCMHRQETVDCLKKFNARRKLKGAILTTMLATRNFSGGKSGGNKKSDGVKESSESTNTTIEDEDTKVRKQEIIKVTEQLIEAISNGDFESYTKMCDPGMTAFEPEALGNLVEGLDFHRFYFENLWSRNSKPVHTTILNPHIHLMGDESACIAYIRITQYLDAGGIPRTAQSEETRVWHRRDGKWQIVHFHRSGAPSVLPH
Mitogen-activated protein kinase kinase kinase 9 (Homo sapiens), sequence (P80192 whole entry, looked up): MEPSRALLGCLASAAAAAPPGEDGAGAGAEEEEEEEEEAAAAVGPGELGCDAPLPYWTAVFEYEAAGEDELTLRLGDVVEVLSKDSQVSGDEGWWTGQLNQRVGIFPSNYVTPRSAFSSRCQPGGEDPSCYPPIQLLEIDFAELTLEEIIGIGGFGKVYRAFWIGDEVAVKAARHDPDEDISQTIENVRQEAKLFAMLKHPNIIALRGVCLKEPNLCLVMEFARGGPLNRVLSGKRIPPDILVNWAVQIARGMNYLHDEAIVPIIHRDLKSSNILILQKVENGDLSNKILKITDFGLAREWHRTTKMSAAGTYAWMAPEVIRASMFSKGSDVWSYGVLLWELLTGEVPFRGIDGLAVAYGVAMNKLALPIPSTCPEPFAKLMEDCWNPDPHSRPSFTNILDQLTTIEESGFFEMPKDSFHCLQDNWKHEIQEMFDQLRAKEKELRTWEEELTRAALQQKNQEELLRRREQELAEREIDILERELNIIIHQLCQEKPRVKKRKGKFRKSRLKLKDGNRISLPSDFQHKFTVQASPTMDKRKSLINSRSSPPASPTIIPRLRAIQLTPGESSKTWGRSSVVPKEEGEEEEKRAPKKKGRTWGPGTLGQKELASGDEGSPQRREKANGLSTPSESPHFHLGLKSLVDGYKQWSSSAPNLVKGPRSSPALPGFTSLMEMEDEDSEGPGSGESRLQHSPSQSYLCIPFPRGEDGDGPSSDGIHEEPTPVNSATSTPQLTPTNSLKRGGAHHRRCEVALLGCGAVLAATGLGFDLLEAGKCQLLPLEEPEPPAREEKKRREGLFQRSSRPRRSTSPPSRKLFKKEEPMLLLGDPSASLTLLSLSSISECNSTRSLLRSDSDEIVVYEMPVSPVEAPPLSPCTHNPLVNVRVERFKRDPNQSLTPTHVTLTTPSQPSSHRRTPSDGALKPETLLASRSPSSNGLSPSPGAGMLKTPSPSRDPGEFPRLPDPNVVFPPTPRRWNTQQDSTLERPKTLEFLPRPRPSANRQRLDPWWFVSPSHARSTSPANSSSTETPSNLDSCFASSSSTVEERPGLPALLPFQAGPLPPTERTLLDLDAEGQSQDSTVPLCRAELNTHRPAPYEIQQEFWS

inhibition [1]: 0%
fold change (FC) [2]: 0.39
fold change (FC) [3]: 0
SMILES: CNC(=O)c1ccccc1Oc1nc(Nc2cc(OC)c(OC)c(OC)c2)ncc1Br

inhibition [4]: 4%
inhibition [5]: 2%
SMILES: CC(C)[C@H](NC(=O)c1cc(-c2cnn3cc(-c4ccc(OCCN5CCCCC5)cc4)cnc23)cs1)C(F)(F)F

inhibition [6]: 7%
fold change (FC) [7]: 0.67
fold change (FC) [8]: 0.01
fold change (FC) [9]: 0.64
inhibition [10]: 0%
SMILES: O=C(N[C@@H](C1CC1)C(F)(F)F)c1cc(-c2cnn3cc(-c4ccc(F)cc4)cnc23)cs1
